One data set concerns the target Cannabinoid receptor 1 (Homo sapiens, UniProt P21554). Nature of the data set: Binding affinity to human CB1 receptor by [35S]GTPgammaS binding assay. The format is functional.
For the next data set, the target named is Cannabinoid receptor 2 (Homo sapiens, UniProt P34972). In words: Binding affinity to human CB2 receptor by [35S]GTPgammaS binding assay. Format: functional. The method in brief:
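Recombinant human CB2 membranes (7 µg/well) in buffer with 100 mM NaCl, 5 mM MgCl2, 1 mM EDTA, 50 mM HEPES, 10 µM GDP, 100 µM DTT, 0.01% BSA. Incubation 45 min at 30 °C, then filtration and scintillation counting. Nonspecific binding with 20 µM GTPγS. IC50 converted to Ki by Cheng-Prusoff; triplicates.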
A general note: GTPγS is a poorly hydrolysed GTP analogue; its binding reports G protein activation.

The nature of data set [1]: Biodistribution in cynomolgus monkey brain striatum assessed as standardized uptake value at 56 GBq/umol, iv after 90 mins. The format is ADME, organism-based, Macaca fascicularis. As to conditions: in vivo, 1.5 h. The method in brief: (§1)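 Anesthetized cynomolgus monkeys (3.4, 4.8 kg; ketamine/xylazine i.m., head in stereotactic frame). [11C] radioligand given as i.v. bolus over about 5 s: 56–100 MBq, 0.33–0.81 µg carrier. Brain scanned on ECAT EXACT HR for 93 min. Regions defined on a monkey brain atlas. Decay-corrected activity expressed as %SUV (% injected activity per g tissue × body weight).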

A short description of data set [2]: Biodistribution in cynomolgus monkey brain striatum assessed as standardized uptake value at 56 GBq/umol, iv after 1.5 mins. Format: ADME, organism-based, Macaca fascicularis. As to conditions: in vivo, 0.025 h. The method, boiled down:
as §1

Data set [3] is described as follows: Biodistribution in cynomolgus monkey plasma assessed as unchanged drug level at 65 GBq/umol, iv after 45 mins. Format: ADME, organism-based, Macaca fascicularis. As to conditions: read-out: Activity. The method, boiled down: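 Venous blood (1 mL) taken 5, 15, 30 and 45 min after i.v. radioligand in anesthetized monkey. Plasma (0.5 mL) mixed with MeCN containing carrier standard and centrifuged at 2000 × g for 1 min. Supernatant counted, then analyzed by reverse-phase radio-HPLC with a MeCN/0.01 M H3PO4 gradient. Parent expressed as % of plasma radioactivity.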

The subject of data set [4] is Pons. In words: Biodistribution in cynomolgus monkey brain pons assessed as standardized uptake value at 65 GBq/umol, iv after 24 mins. Format: ADME, organism-based, Macaca fascicularis. As to conditions: in vivo, 0.4 h. The method in brief:
as §1

The nature of data set [5]: Biodistribution in cynomolgus monkey brain striatum assessed as standardized uptake value at 65 GBq/umol, iv after 48 mins. Format: ADME, organism-based, Macaca fascicularis. As to conditions: in vivo, 0.8 h. The method in brief: as §1
In data set [6] the test system is Pons. Nature of the data set: Biodistribution in cynomolgus monkey brain pons assessed as standardized uptake value at 78 GBq/umol, iv after 24 mins. The format is ADME, organism-based, Macaca fascicularis. To be noted: in vivo, 0.4 h. The method, boiled down: as §1
Data set [7] deals with Brain. In words: Biodistribution in 1 mg/kg, iv N-(4-fluorobenzyl)-4-(3-(piperidin-1-yl)-1H-indol-1-ylsulfonyl)benzamide pretreated cynomolgus monkey brain assessed as standardized uptake value at […], iv after 15 mins. Format: ADME, organism-based, Macaca fascicularis. More on the design: dose 1 mg/kg, route intravenous. To be noted: in vivo, 0.25 h.
The nature of data set [8]: Biodistribution in cynomolgus monkey brain striatum assessed as standardized uptake value at 78 GBq/umol, iv after 90 mins. The format is ADME, organism-based, Macaca fascicularis. To be noted: in vivo, 1.5 h. The method, boiled down: as §1
The subject of data set [9] is Pons. In words: Biodistribution in cynomolgus monkey brain pons assessed as standardized uptake value at 78 GBq/umol, iv after 90 mins. Format: ADME, organism-based, Macaca fascicularis. As to conditions: in vivo, 1.5 h. The method, boiled down: as §1
A short description of data set [10]: Biodistribution in cynomolgus monkey brain striatum assessed as standardized uptake value at 78 GBq/umol, iv after 30 mins. The format is ADME, organism-based, Macaca fascicularis. As to conditions: in vivo, 0.5 h. The method in brief: as §1
The test system of data set [11] is Brain. Nature of the data set: Biodistribution in 1 mg/kg, iv N-(4-fluorobenzyl)-4-(3-(piperidin-1-yl)-1H-indol-1-ylsulfonyl)benzamide pretreated cynomolgus monkey brain assessed as standardized uptake value at […], iv after 90 mins. Format: ADME, organism-based, Macaca fascicularis. On the set-up: dose 1 mg/kg, route intravenous. As to conditions: in vivo, 1.5 h.

Another data set concerns the target Histamine H2 receptor (Homo sapiens, UniProt P25021). Nature of the data set: Displacement of [3H]tiotidine from human cloned histamine H2 receptor.
The next data set addresses Histamine H3 receptor (Homo sapiens, UniProt Q9Y5N1). Nature of the data set: Displacement of [3H]alpha methyl histamine from human cloned histamine H3 receptor.
Data set [12] concerns the target 5-hydroxytryptamine receptor 2A (Homo sapiens, UniProt P28223). Nature of the data set: Displacement of [3H]ketanserin from human cloned 5HT2A receptor. A general note: Loss of bound radioactivity is the signal in a displacement assay; it reports binding, not function.

One may read the IC50 as the concentration at which inhibition is half-maximal. The term Ki denotes the equilibrium dissociation constant of an inhibitor or competing ligand from its target.

Sequence of Cannabinoid receptor 1 (P21554 whole entry): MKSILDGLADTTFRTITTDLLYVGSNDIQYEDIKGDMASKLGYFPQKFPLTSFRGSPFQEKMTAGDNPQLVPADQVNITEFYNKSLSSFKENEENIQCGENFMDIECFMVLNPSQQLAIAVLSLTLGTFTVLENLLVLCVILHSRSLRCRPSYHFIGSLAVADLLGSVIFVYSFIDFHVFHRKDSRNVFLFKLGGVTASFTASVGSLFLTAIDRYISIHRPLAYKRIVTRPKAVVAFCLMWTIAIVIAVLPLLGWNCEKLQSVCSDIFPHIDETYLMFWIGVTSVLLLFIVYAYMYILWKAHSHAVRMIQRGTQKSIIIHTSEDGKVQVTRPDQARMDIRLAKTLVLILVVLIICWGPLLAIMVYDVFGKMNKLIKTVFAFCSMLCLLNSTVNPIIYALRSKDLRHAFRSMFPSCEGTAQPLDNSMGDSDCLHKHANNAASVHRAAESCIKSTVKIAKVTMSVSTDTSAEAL
Sequence of Cannabinoid receptor 2 (P34972 whole entry): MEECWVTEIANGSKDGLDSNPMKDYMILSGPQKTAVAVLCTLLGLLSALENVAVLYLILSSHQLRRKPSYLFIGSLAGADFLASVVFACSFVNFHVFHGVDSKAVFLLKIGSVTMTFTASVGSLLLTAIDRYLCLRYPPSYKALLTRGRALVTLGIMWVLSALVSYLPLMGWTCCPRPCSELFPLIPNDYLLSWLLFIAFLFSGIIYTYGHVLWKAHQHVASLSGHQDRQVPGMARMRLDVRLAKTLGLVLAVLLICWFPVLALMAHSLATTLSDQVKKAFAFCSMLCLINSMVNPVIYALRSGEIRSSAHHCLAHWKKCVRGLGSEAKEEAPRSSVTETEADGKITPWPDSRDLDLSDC
Sequence of 5-hydroxytryptamine receptor 2A (P28223 whole entry): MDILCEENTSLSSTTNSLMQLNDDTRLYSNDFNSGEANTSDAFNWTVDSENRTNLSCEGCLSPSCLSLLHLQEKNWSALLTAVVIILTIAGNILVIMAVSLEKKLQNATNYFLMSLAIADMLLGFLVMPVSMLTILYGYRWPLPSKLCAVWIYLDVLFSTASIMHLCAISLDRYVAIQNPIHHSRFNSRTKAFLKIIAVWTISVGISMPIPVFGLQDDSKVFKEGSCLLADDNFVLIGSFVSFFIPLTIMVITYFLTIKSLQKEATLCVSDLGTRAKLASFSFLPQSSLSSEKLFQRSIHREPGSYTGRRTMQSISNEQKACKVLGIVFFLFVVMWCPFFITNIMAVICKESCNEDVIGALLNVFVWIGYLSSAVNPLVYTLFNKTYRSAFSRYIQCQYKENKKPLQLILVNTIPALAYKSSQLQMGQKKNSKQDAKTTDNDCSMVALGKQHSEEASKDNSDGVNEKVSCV
Sequence of Histamine H2 receptor (P25021 whole entry): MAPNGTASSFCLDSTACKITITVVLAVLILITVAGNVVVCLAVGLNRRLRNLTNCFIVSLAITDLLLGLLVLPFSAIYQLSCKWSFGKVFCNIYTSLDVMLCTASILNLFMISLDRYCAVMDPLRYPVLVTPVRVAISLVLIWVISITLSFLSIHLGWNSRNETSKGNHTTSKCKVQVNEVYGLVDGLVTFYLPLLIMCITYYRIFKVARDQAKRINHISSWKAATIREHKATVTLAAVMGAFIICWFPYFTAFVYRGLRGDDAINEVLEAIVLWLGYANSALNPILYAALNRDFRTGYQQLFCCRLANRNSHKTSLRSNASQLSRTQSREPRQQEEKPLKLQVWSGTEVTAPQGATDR
Sequence of Histamine H3 receptor (Q9Y5N1 whole entry): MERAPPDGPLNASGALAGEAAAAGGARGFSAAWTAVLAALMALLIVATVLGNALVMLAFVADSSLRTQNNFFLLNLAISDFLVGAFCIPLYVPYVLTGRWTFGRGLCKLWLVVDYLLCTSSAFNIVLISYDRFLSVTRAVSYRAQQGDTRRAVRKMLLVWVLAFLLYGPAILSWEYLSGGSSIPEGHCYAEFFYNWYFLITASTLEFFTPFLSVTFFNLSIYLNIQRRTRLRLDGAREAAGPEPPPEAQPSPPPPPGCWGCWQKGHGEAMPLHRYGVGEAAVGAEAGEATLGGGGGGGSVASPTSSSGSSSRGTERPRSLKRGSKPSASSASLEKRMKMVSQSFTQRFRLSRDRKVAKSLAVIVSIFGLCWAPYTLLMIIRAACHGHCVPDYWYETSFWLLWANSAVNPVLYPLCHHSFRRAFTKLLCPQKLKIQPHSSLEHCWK

Take `N#Cc1ccc(S(=O)(=O)/N=C(\N)N2C[C@@H](c3ccccc3)C(c3ccc(Cl)cc3)=N2)cc1`: the IC50 is 100 nM at Cannabinoid receptor 1 and > 33000 nM on Cannabinoid receptor 2. Further, the Ki was 16.9 nM at Cannabinoid receptor 1 and > 5000 nM at Cannabinoid receptor 2.
In the case of `N/C(=N\S(=O)(=O)c1ccc(I)cc1)N1C[C@H](c2ccccc2)C(c2ccc(Cl)cc2)=N1`, the values for the concentration for half-maximal inhibition (IC50) at Cannabinoid receptor 1 and on Cannabinoid receptor 2 were 1.9 nM and > 33000 nM, respectively. The figures for the Ki at Cannabinoid receptor 1 and on Cannabinoid receptor 2 were 0.3 nM and > 5000 nM, respectively.
For `N/C(=N\S(=O)(=O)c1ccc(I)cc1)N1C[C@@H](c2ccccc2)C(c2ccc(Cl)cc2)=N1` the same measures were 104 nM, > 33000 nM, 17.4 nM and > 5000 nM.
Consider `N#[11C]c1ccc(S(=O)(=O)/N=C(\N)N2C[C@@H](c3ccccc3)C(c3ccc(Cl)cc3)=N2)cc1`, for which the Drug uptake in data set [1] was found to be 95%; in [2] it was 280%.
`N#[11C]c1ccc(S(=O)(=O)/N=C(\N)N2C[C@H](c3ccccc3)C(c3ccc(Cl)cc3)=N2)cc1`: in data set [3], the remaining at 0.75 h came to 50%. Besides, the Drug uptake with Pons [4] is 125%; in data set [5], 200%.
For the compound `N#[11C]c1ccc(S(=O)(=O)/N=C(\N)N2CC(c3ccccc3)C(c3ccc(Cl)cc3)=N2)cc1` (racemic), the Drug uptake in the data set with Pons [6] is 150%; in the data set with Brain [7] it was 175%; in data set [8], 180%; in the data set with Pons [9], 124%; in data set [10], 220%; in the data set with Brain [11], 85%.
As to `N#Cc1ccc(S(=O)(=O)/N=C(\N)N2C[C@H](c3ccccc3)C(c3ccc(Cl)cc3)=N2)cc1`, the figures for the half-inhibitory concentration (IC50) on Cannabinoid receptor 1 and on Cannabinoid receptor 2 were 2.8 nM and > 33000 nM, respectively. Moreover, the Ki is 0.5 nM on Cannabinoid receptor 1; > 5000 nM on Cannabinoid receptor 2; > 10000 nM at Histamine H2 receptor; > 10000 nM on Histamine H3 receptor; > 7710 nM in data set [12].

For the origin of these results see ChEMBL document CHEMBL1140076, “Discovery and labeling of high-affinity 3,4-diarylpyrazolines as candidate radioligands for in vivo imaging of cannabinoid subtype-1 (CB1) receptors” (J Med Chem, 2008).
